Measurements: ChEMBL document CHEMBL1127689, “Novel 4-(aryloxy)tetrahydropyridine analogs of MPTP as monoamine oxidase A and B substrates” (J Med Chem, 1994)

Legend:
[1] = biological target: T1, Amine oxidase [flavin-containing] B (Bos taurus, UniProt P56560); assay: Turnover number (TN) for bovine mono-amine oxidase B MAO-B; details: cattle
T1 sequence (P56560 whole entry): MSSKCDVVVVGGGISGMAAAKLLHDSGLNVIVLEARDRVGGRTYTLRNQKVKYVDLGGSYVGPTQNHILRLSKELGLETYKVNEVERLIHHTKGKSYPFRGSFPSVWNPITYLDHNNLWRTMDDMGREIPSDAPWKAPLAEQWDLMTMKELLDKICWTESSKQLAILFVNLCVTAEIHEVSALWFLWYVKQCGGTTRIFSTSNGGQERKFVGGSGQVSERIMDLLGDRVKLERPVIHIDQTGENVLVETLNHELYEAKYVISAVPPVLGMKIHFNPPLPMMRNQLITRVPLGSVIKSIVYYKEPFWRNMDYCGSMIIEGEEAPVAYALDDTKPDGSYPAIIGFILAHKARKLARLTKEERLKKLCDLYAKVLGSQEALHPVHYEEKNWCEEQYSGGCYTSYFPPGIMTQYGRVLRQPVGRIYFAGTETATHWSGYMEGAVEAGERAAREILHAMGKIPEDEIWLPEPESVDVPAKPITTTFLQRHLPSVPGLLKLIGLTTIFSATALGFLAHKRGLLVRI
Summary of the method: (§1)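 Bovine liver mitochondrial MAO-B, partially purified, at 0.087 μM. Four substrate concentrations were used, from 500–62.5 μM solutions in 100 mM sodium phosphate, pH 7.4. Each was equilibrated 1 min at 37 °C before enzyme was added. Amino enone formation was read at 324 nm every 3 s for 2 min, in duplicate. Km and TN came from Lineweaver-Burk double-reciprocal plots of initial rates.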

[2] = biological target: T2, Amine oxidase [flavin-containing] A (Homo sapiens, UniProt P21397); assay: Turnover number (TN) for human mono-amine oxidase MAO-A
T2 sequence (P21397 whole entry): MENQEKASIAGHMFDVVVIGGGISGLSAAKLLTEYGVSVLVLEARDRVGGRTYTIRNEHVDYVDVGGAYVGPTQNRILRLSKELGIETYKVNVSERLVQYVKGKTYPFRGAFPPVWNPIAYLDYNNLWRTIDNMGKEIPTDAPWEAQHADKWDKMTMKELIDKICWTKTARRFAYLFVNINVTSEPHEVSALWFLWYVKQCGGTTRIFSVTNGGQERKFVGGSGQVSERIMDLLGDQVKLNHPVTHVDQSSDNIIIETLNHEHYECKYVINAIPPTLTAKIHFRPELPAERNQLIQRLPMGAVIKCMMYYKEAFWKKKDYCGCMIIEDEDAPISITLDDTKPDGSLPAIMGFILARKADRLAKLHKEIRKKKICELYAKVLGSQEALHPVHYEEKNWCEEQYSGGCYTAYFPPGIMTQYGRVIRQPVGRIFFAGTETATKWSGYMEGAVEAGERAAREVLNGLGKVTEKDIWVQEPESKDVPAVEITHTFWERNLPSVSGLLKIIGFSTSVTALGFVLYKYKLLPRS
Summary of the method: (§2)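 MAO-A preparation was diluted 1:4 in 20 mM phosphate, pH 7.4, with 20% w/v glycerol and used at 0.17 μM. Four substrate concentrations were used, from 500–62.5 μM solutions in 100 mM sodium phosphate, pH 7.4, after 1 min at 37 °C. Initial rates were taken from the 324 nm amino enone absorbance, read every 3 s for 2 min, in duplicate. Km and TN came from double-reciprocal plots.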

[3] = biological target: T2, Amine oxidase [flavin-containing] A; assay: Ratio of turnover to Km for human MAO-A; summary of the method: as §2
[4] = biological target: T1, Amine oxidase [flavin-containing] B; assay: Ratio of turnover to Km for bovine MAO-B; details: cattle; summary of the method: as §1
MAO-B = biological target: T3, MAO-B (Bos taurus, UniProt P56560); assay: (§3) Oxidation by bovine mono-amine oxidase B MAO-B; details: cattle, bovine monoamine oxidase B (MAO-B) enzyme; summary of the method: as §1
T3 sequence (P56560 whole entry): T1 sequence (P56560 whole entry)

[5] = biological target: T2, Amine oxidase [flavin-containing] A; assay: Oxidation by human mono-amine oxidase MAO-A; summary of the method: as §2
[6] = biological target: T1, Amine oxidase [flavin-containing] B; assay: as §3; details: cattle; summary of the method: as §1

SMILES	TN [1]	TN [2]	Ratio [3]	Ratio [4]	Km (MAO-B)	Km [5]	Km [6]
CN1CC=C(Oc2ccc(Cl)cc2Cl)CC1	223 M min-1 M-1	95 M min-1 M-1	3290	1334	–	–	–
CCCCc1ccc(OC2=CCN(C)CC2)cc1	92 M min-1 M-1	85 M min-1 M-1	1676	1090	–	–	–
CN1CC=C(Oc2cc3ccccc3c3ccccc23)CC1	> 200 M min-1 M-1	59 M min-1 M-1	212	–	> 1 mM	–	–
CN1CC=C(Oc2cccc3ccccc23)CC1	81 M min-1 M-1	227 M min-1 M-1	1567	565	–	–	–
CN1CC=C(Cc2cc3ccccc3c3ccccc23)CC1	> 53 M min-1 M-1	365 M min-1 M-1	759	–	–	–	–
CN1CC=C(Cc2ccc3ccccc3c2)CC1	276 M min-1 M-1	121 M min-1 M-1	3340	310	–	36 µM	–
CN1CC=C(Cc2cccc3ccccc23)CC1	89 M min-1 M-1	433 M min-1 M-1	2590	105	–	167 µM	847 µM
CN1CC=C(c2ccccc2)CC1	204 M min-1 M-1	20 M min-1 M-1	143	523	–	–	–
CN1CC=C(Oc2ccc(-c3ccccc3)cc2)CC1	103 M min-1 M-1	173 M min-1 M-1	1710	363	–	–	–
CN1CC=C(Oc2ccc(C(C)(C)C)cc2)CC1	22 M min-1 M-1	111 M min-1 M-1	855	395	–	–	–
CN1CC=C(Oc2ccc3ccccc3c2)CC1	333 M min-1 M-1	207 M min-1 M-1	2685	1214	–	–	–
CN1CC=C(Cc2ccccc2)CC1	193 M min-1 M-1	9 M min-1 M-1	139	1250	–	66 µM	154 µM
CN1CC=C(Oc2ccccc2)CC1	241 M min-1 M-1	130 M min-1 M-1	2359	4151	–	–	–
NCc1ccccc1 [BENZYLAMINE]	283 M min-1 M-1	–	–	963	–	–	290 µM
NCCC(=O)c1ccccc1N [KYNURAMINE]	–	146 M min-1 M-1	860	–	–	170 µM	–
